Hits are enriched below; roughly 2.9% of the tested compounds scored in any of these assays.
SENP8 block-1: blocks the human protease SENP8 | actives 1.2% (n = 330,000) | inhibition, % at 10 µM | AID 2540 | purified SENP8, Z-RLRGG-aminoluciferin cleavage, luminescence; in the data active = inhibition above about 50%
SENP8 block-2: inhibitors of human SENP8 protease | Q96LD8 | recombinant SENP8, Nedd8 substrate fluorescence | inhibition, % at 20 µM | actives 0.64% (n = 360,000) | AID 602440; in the data active = inhibition mostly above about 40%, no sharp cut-off; inactive = mostly below about 27%
HSP90 refold inh: inhibitors of HSP90 luciferase refolding in rabbit reticulocyte lysate; inhibition, % at 5.6 µM; actives 0.91% (n = 290,000); luciferase refolding luminescence, 3 h;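 active = inhibition above the screen-wide mean plus 3 SD, computed separately per campaign, cut at about 16% in these data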;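 also: 0% = DMSO wells and 100% = 60 µM geldanamycin wells; inhibitors lower the luminescence because luciferase stays unfolded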
SENP7 block: SENP7 protease inhibition; actives 1.5% (n = 330,000); AID 434973; inhibition, % at 5 µM; recombinant SENP7, Z-RLRGG-aminoluciferin luminescence, 40 min;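 active = inhibition above about 50% at the single test dose, limit read from the data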;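 also: plate controls were DMSO with enzyme for no effect and no enzyme buffer wells for full effect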
SENP6 block: blocks the human protease SENP6 | Q9GZR1 | Recombinant SENP6 catalytic domain, aminoluciferin luminescence | inhibition, % at 10 µM | actives 1.8% (n = 330,000);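 active = inhibition above about 50% at the single tested dose, limit read from the data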;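 also: plate controls were DMSO wells with enzyme for no effect and DMSO wells lacking enzyme for full effect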
SENP1 inh: inhibitors of human SENP1 SUMO protease catalytic domain; Q9P0U3; recombinant SENP1 catalytic domain, CyPet-SUMO1-YPet FRET cleavage; inhibition, % at 10 µM; actives 0.21% (n = 360,000);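 active = inhibition at least 30% at 10 µM, raw YFP signal under a set limit, fluorescence ratio 0.5 to 1.5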;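 also: 0% = enzyme with DMSO and 100% = no enzyme wells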
Target sequence (Q9P0U3 419-644 limits assumed): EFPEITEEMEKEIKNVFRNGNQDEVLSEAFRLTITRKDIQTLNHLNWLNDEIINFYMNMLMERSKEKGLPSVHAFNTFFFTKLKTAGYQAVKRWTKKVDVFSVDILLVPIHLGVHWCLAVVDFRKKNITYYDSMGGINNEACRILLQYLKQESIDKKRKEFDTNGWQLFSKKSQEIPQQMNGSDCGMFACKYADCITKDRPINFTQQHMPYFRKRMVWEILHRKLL
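Test system: human SENP1 catalytic domain; medium: Tris pH 8 buffer plus EDTA, NaCl, BME, BSA, NP40, catalase; incubation: 50 min reaction at room temperature; technique: FRET, CFP and YFP emission; controls: no-enzyme low control and enzyme-plus-DMSO high control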
SENP8 conf: human SENP8 inhibition, confirmed; shares compounds with SENP7 block; Recombinant SENP8, Z-RLRGG-aminoluciferin luminescence, 60 min; inhibition, % at 12.5 µM; actives 40% (n = 6,200);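 active = mean inhibition across replicates above about 50%, limit read from the data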
SENP6 confirm: confirmation of human SENP6 protease inhibitors; shares compounds with SENP7 block; recombinant SENP6, Z-RLRGG-aminoluciferin luminescence; inhibition, % at 12.5 µM; actives 58% (n = 6,200); AID 488915
SENP7 confirm: confirmation of human SENP7 protease inhibitors | shares compounds with SENP7 block | recombinant SENP7, Z-RLRGG-aminoluciferin luminescence, 40 min | inhibition, % at 12.5 µM | actives 69% (n = 6,200)
Casp3 SENP sel: inhibits human caspase-3 in SENP selectivity test | shares compounds with SENP7 block | purified caspase-3, Z-DEVD-aminoluciferin luminescence, 60 min | inhibition, % at 12.5 µM | actives 60% (n = 6,200) | AID 488918;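 active = mean inhibition above about 50%, limit read from the data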;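 also: plate controls were enzyme with DMSO for no effect and wells without caspase-3 for full effect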
Target sequence (P42574 28-227 limits assumed): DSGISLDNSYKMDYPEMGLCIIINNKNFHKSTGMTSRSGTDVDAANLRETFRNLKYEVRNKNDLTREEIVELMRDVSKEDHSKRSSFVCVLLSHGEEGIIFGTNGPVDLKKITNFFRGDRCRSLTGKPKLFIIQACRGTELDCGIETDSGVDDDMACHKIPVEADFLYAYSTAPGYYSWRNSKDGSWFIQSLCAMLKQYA
SENP luc ctr: interferes with luciferase luminescence in SENP counter-screen; shares compounds with SENP7 block; Pre-incubated SENP8/Z-RLRGG-aminoluciferin, luciferase luminescence interference; inhibition, % at 12.5 µM; actives 39% (n = 6,200); AID 488919;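 active = mean inhibition above about 50% when retested at one dose, limit read from the data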;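 also: plate controls were DMSO wells with completed reaction for no effect and substrate without enzyme for full effect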
Active calls of the source: *.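 The calls were made as follows, unless noted: active = mean inhibition above about 50% in the one-dose retest (limit read from the data); inactive = the rest.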

`Cc1cccc(/C=N\N=C\c2cccc(C)c2)c1` gave SENP8 block-1 17, SENP8 block-2 23, HSP90 refold inh -5, SENP7 block 51*, SENP6 block 63*, SENP1 inh 0, SENP8 conf 19, SENP6 confirm 54*, SENP7 confirm 81*, Casp3 SENP sel 38 and SENP luc ctr 36.
`Cc1cc(C)c[n+](C2=C([O-])c3ccccc3C(=O)/C2=N\S(=O)(=O)c2cccs2)c1` gave SENP8 block-1 21, SENP8 block-2 75*, HSP90 refold inh -2, SENP7 block 15, SENP6 block 55*, SENP1 inh 0, SENP8 conf 40, SENP6 confirm 59*, SENP7 confirm 22, Casp3 SENP sel -4 and SENP luc ctr -8.
Screening Cc1c(CC(=O)N2CCC(O)CC2)c(=O)oc2cc3c(cc12)CCC1(CCCCC1)O3 returned SENP8 block-2 inactive and SENP1 inh 0.
Screening Cc1cc(=O)[nH]c(N/N=C/c2sccc2C)n1 returned SENP8 block-1 23, SENP8 block-2 2, HSP90 refold inh 3, SENP7 block 56*, SENP6 block 64*, SENP1 inh 4, SENP8 conf 41, SENP6 confirm 39, SENP7 confirm 79*, Casp3 SENP sel 81* and SENP luc ctr 49.
COC(=O)c1ccccc1-c1ccc(/C=C2\C(=O)N(c3ccccc3)N=C2c2ccccc2)o1 was read as SENP8 block-1 9, SENP8 block-2 27, HSP90 refold inh 1, SENP7 block 13, SENP6 block 53*, SENP1 inh 1, SENP8 conf 11, SENP6 confirm 6, SENP7 confirm -4, Casp3 SENP sel 0 and SENP luc ctr 0.
COCCNC(=O)C1(C)CCN(C(=O)C2(c3ccc(Cl)cc3)CCCC2)C1 (stereo not drawn) was read as SENP8 block-2 17 and SENP1 inh 1.
Screening CCCCN(C=O)c1c(CC)nc2ccc(C(=O)NCCCn3ccnc3)cn12 returned SENP8 block-2 -54 and SENP1 inh -2.
CCCCCOc1ccc(CSc2ncn[nH]2)cc1 was read as SENP8 block-1 50, SENP8 block-2 -17, HSP90 refold inh 0, SENP7 block 16, SENP6 block 65*, SENP1 inh 1, SENP8 conf 71*, SENP6 confirm 68*, SENP7 confirm 86*, Casp3 SENP sel 25 and SENP luc ctr 74*.
COc1cccc(C(=O)Nc2ccc(F)c(F)c2F)c1 was read as SENP8 block-1 12, SENP8 block-2 12, HSP90 refold inh 0, SENP7 block 51*, SENP6 block 41, SENP1 inh 1, SENP8 conf 44, SENP6 confirm 41, SENP7 confirm 77*, Casp3 SENP sel 70* and SENP luc ctr 53*.
